# Results as given in PubChem BioAssay.
# Calls of active or inactive are those of the source.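 Rule for the calls, unless noted: active = potentiation averaged over duplicate wells exceeding buffer-only control mean by more than 3 SD; inactive = the rest.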
# How the values were obtained:
# [1] = nonspecific flux increase, KCNQ1-free cells – parental CHO cells, counter-screen for KCNQ1 potentiator project (AID 493006;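 active = duplicate-averaged activation above buffer control mean plus 5 SD of those controls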); details: parental CHO-K1 cells, FluxOR thallium flux, at 10 µM; hits give high values
# Procedure, shortened: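 Assay system: Untransfected host CHO-K1 cells with FluxOR thallium dye | Probe or stimulus: Potassium/thallium depolarization pulse | Schedule: Overnight 37 °C plating, 90 min RT dye, 20 min compound | Detection: Kinetic thallium-flux fluorescence | Read-out: Max-minus-min fluorescence over baseline, percent of buffer-to-R-L3 span | Benchmarks: Low control buffer, high control R-L3 activator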
# [2] = molecular target: Potassium voltage-gated channel subfamily KQT member 1 (Homo sapiens) (UniProt P51787); test: enhancement of KCNQ1 channel thallium flux – FluxOR thallium flux, CHO cells, duplicates, confirmation (AID 493007); details: KCNQ1 cell line, FluxOR thallium flux fluorescence, at 10 µM; hits give high values, % of reference activator effect, buffer zero;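 for outcome: cells depolarized by a potassium plus thallium sulfate stimulus after compound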
# Procedure, shortened: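 Material: KCNQ1-expressing CHO cell line; Incubation: FluxOR dye loading 90 min, compound exposure 20 min, room temperature; Detection: FluxOR Tl+ flux fluorescence, 10 s baseline plus 110 s recording; Read-out: percent activation between buffer and R-L3 responses; Control set: buffer-only wells as 0% and R-L3 activator as 100%; Replication: duplicate wells per compound.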
# [3] = molecular target: Potassium voltage-gated channel subfamily KQT member 2 (Rattus norvegicus) (UniProt O88943); test: KCNQ2 thallium flux enhancement – KCNQ2-CHO-K1 cells, selectivity assay for KCNQ1 potentiator project (AID 493009;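 active = mean duplicate potentiation above the buffer control mean plus 5 SD of buffer wells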;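 note: assay conditions were tuned for KCNQ1 rather than KCNQ2 modulators; signal is max minus min fluorescence divided by baseline after thallium stimulus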); details: FluxOR thallium flux fluorescence, at 10 µM; hits give high values, scaled: buffer 0, activator control 100
# [4] = molecular target: Potassium voltage-gated channel subfamily KQT member 1 (Homo sapiens) (UniProt P51787); test: KCNQ1 activators by electrophysiology – IonWorks patch clamp, KCNQ1-CHO cells, orthogonal assay for KCNQ1 potentiator project, confirmation (AID 493184;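 active = current rise at least 3 SD above the untreated control mean in each of two repeat wells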;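 for current potentiation: percent change of the same well's current before compound addition so 0% = no change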); details: automated patch clamp current, at 10 µM; hits give high values
# Procedure, shortened: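 assay system = KCNQ1-expressing CHO cells | medium = external bath solution at pH 7.4 | probe or stimulus = 2,000 ms depolarization, -90 to +40 mV | compound dosing = 10 µM final, single point | measured by = automated voltage clamp, amphotericin B perforated patch | measure = percent current increase versus pre-compound level | replication = duplicates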
# Sequence of Potassium voltage-gated channel subfamily KQT member 2 (Rattus norvegicus) (O88943 whole entry, looked up): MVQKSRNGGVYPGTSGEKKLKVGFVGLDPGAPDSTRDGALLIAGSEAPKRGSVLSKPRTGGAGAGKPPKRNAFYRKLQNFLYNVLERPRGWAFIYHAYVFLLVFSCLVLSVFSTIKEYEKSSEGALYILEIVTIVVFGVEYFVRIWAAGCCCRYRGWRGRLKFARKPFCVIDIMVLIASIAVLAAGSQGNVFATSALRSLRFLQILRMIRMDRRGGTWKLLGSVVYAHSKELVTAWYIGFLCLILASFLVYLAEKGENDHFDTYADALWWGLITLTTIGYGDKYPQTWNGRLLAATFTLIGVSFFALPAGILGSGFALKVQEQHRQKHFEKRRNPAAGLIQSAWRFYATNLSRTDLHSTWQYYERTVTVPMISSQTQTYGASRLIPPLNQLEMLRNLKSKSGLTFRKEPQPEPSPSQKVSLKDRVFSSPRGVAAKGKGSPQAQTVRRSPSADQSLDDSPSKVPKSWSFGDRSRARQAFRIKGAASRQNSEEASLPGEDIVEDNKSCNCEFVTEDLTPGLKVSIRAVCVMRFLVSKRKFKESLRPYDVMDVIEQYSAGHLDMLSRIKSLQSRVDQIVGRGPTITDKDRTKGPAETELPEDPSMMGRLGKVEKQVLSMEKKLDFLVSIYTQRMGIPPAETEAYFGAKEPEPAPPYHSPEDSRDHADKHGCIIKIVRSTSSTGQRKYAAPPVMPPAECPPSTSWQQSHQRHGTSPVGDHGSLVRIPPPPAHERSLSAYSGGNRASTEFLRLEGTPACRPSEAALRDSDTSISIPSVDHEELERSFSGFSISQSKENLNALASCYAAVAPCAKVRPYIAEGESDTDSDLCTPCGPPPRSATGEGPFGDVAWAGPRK
# Sequence of Potassium voltage-gated channel subfamily KQT member 1 (Homo sapiens) (P51787 whole entry, looked up): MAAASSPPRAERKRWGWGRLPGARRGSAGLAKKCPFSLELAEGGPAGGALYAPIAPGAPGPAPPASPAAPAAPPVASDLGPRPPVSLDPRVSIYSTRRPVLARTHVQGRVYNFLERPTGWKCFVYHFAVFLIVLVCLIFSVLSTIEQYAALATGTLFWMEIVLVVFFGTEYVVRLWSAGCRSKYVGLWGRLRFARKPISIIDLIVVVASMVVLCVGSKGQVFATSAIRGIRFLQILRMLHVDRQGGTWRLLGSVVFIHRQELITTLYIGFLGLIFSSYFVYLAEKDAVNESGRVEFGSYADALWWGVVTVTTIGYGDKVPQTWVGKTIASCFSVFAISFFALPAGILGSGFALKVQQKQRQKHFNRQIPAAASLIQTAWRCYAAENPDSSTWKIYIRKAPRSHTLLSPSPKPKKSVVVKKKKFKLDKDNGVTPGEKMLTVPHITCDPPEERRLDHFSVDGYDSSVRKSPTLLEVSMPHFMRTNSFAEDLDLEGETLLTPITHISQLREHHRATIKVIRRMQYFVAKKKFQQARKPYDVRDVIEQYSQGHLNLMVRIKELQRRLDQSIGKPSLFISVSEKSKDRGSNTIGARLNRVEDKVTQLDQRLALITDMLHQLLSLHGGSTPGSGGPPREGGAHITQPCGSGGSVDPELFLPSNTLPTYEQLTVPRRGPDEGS
SMILES,outcome [1],outcome [2],outcome [3],outcome [4],activation [1],potentiation [2],current potentiation [4],potentiation [3]
COc1ccc(C2NC(c3ccc(OC)c(OC)c3OC)C(C)C(=O)C2C)c(OC)c1OC (stereo not given),inactive,inactive,inactive,inactive,–,–,–,–
O=C(NC(=S)N1CCCC1)c1ccc(Cl)cc1,–,inactive,inactive,inactive,150% (active),–,–,–
CS(=O)(=O)N1CCC(C(=O)Nc2ccc(OCc3ccccc3)cc2)CC1,inactive,inactive,inactive,inactive,–,–,–,–
O=C(NC1CC1)C1=NOC(CNc2ncc(C(F)(F)F)cc2Cl)C1 (stereo not given),inactive,inactive,inactive,inactive,–,–,–,–
Cc1ccc(-n2cccc2/C=C2\C(=N)N3N=C(C(C)C)SC3=NC2=O)cc1,inactive,–,inactive,–,–,23.5% (active),36% (active),–
O=C(O)c1ccccc1NS(=O)(=O)c1cccc(-n2sc3ccccc3c2=O)c1,–,–,inactive,inactive,154% (active),18% (active),–,–
COc1cccc(C2=NOC(C(=O)NCc3ccccc3)C2)c1 (stereo not given),inactive,inactive,inactive,inactive,–,–,–,–
CN(C)c1ccc(-c2nn3c(-c4ccccc4Cl)nnc3s2)cc1,inactive,inactive,inactive,inactive,–,–,–,–
S=c1[nH]nc(-c2cccs2)n1/N=C/c1c(Cl)cccc1Cl,inactive,–,–,inactive,–,30% (active),–,196% (active)
CCCCn1c(=S)[nH]c2ncccc2c1=O,inactive,–,–,inactive,–,34.5% (active),–,173% (active)
O=c1c2ccccc2[nH]c(=S)n1CCC1=CCCCC1,–,–,–,inactive,212% (active),46% (active),–,196% (active)
CCOC(=O)Cc1csc(NC(=S)NC(=O)C(C)(C)C)n1,–,inactive,inactive,inactive,136% (active),–,–,–
Cc1cccc(NC(=S)NNC(=O)c2cc3c(s2)CCC(C)C3)c1C (stereo not given),–,–,–,inactive,192% (active),55.5% (active),–,264% (active)
CCCCN(CCCC)C(=S)NC(=O)c1ccccc1Cl,–,–,–,inactive,556% (active),238% (active),–,542% (active)
Cn1ncc2c(O/N=C(\N)c3ccc(C(C)(C)C)cc3)ncnc21,inactive,inactive,inactive,inactive,–,–,–,–
O=C(c1ccc(COc2ccc(Cl)cc2)o1)N1CCN(Cc2ccc3c(c2)OCO3)CC1,inactive,–,inactive,inactive,–,25% (active),–,–
O=c1[nH]cc(N=Cc2cc(Cl)cc(Cl)c2O)c(=O)[nH]1,–,inactive,inactive,inactive,188% (active),–,–,–
CCOc1ccc2[nH]c(=O)c(CN(Cc3ccc(C)cc3)C(=O)N3CCCC3)cc2c1,inactive,inactive,inactive,inactive,–,–,–,–
Cc1cc(NC(=O)CSc2nc(C3CC3)nc3sc(C)c(C)c23)no1,–,–,–,inactive,148% (active),38% (active),–,172% (active)
CCN(c1ccccc1)S(=O)(=O)c1ccc(NC(=O)c2nc(S(C)(=O)=O)ncc2Cl)cc1,inactive,inactive,–,inactive,–,–,–,156% (active)

SMILES,outcome [1],outcome [2],outcome [3],outcome [4],activation [1],potentiation [2],current potentiation [4],potentiation [3]
CCOC(=O)/C(C)=N/NC(=O)c1cccc([N+](=O)[O-])c1,–,–,–,inactive,170% (active),49% (active),–,206% (active)
Cc1[nH]n(-c2ccccc2)c(=O)c1N=Nc1nccs1,–,–,–,–,816% (active),418% (active),20.9% (active),787% (active)
Cc1cc(SCNC(=O)c2ccccc2)ncn1,inactive,inactive,inactive,inactive,–,–,–,–
O=C(NC(=S)Nc1ccccc1)c1cccs1,–,inactive,–,inactive,137% (active),–,–,142% (active)
CC1(c2ccccc2)CC(C)(C)N2C(=O)/C(=C3\SC(=S)NC3=O)c3cccc1c32 (stereo not given),–,–,–,inactive,684% (active),292% (active),–,520% (active)
O=C(/C=C/c1ccccc1Cl)c1ccccc(=O)c1O,–,–,–,inactive,214% (active),134% (active),–,374% (active)
CCCCC(=O)N(c1ccc(OCC)cc1)C1C=CS(=O)(=O)C1 (stereo not given),inactive,inactive,inactive,inactive,–,–,–,–
CCOc1ccc2c(c1)C(NC(C)=O)C(=O)N2CCN1CCOCC1 (stereo not given),inactive,inactive,inactive,inactive,–,–,–,–
c1ccc2c(c1)OCC(CNc1ncnc3nc[nH]c13)O2 (stereo not given),–,–,–,inactive,227% (active),46% (active),–,194% (active)
CCC(C)(C)NC(=O)C(c1ccncc1)N(Cc1cccs1)C(=O)Cn1nnc2ccccc21 (stereo not given),inactive,inactive,inactive,inactive,–,–,–,–
Cc1cc(C)c(S(=O)(=O)Nc2cccc3nsnc23)c(C)c1,inactive,inactive,inactive,inactive,–,–,–,–
O=Cc1ccc2noc(-c3ccc(Cl)cc3)c2c1,inactive,inactive,inactive,inactive,–,–,–,–
S=c1nc(Cc2ccccc2)[nH]c2ccccc12,–,–,–,inactive,280% (active),110% (active),–,415% (active)
Cc1ccc(C(=O)NNC(=O)CCCCC(=O)NNC(=O)c2ccc(C)cc2)cc1,inactive,inactive,inactive,inactive,–,–,–,–
CC(C)(C)NC(=O)C(=O)NNC(=O)C12CC3CC(CC(C3)C1)C2,–,–,–,inactive,178% (active),40% (active),–,192% (active)
O=C(Nc1ccccc1OC(F)F)c1ccc(F)cc1,inactive,inactive,inactive,inactive,–,–,–,–
C/C(CCc1oc2c(Br)cc(Br)cc2c1-c1ccc(C)o1)=N\O,inactive,inactive,inactive,inactive,–,–,–,–
Fc1ccccc1Nc1nc(Cl)nc(Cl)n1,inactive,inactive,inactive,inactive,–,–,–,–
COc1ccc(N2CCN(C(=S)NC(=O)c3cccs3)CC2)c([N+](=O)[O-])c1,–,–,–,inactive,139% (active),74.5% (active),–,232% (active)
CSc1ccc(/C=N/NC(=O)c2cccs2)cc1,inactive,inactive,inactive,inactive,–,–,–,–

SMILES,outcome [1],outcome [2],outcome [3],outcome [4],activation [1],potentiation [2],current potentiation [4],potentiation [3]
C=C(C)CNC(=S)Nc1nc2c(cc1C(=O)OCC)CCCC2,–,inactive,inactive,inactive,143% (active),–,–,–
COc1ccc(NC(=O)C(=O)NNC(=O)c2ccc(Cl)cc2Cl)cc1,–,–,–,inactive,412% (active),200% (active),–,492% (active)
CC(/C=N/n1c(-c2ccc(Cl)cc2)n[nH]c1=S)=C\c1ccco1,inactive,–,inactive,inactive,–,28% (active),–,–
O=[N+]([O-])c1ccc(Nc2ccc(Cl)cc2)nc1,inactive,inactive,–,inactive,–,–,–,166% (active)
COc1ccc(N2CCN(S(=O)(=O)c3ccc(OC)c(C(=O)N4CCCCC4)c3)CC2)cc1,inactive,inactive,inactive,inactive,–,–,–,–
O=C1NN(c2ccccc2)C(=O)/C1=C\c1cccc(OC(=O)c2cccs2)c1,–,–,–,inactive,187% (active),61.5% (active),–,202% (active)
CCCc1nc(SCC(=O)Nc2cc(Cl)ccc2OC)c2c(=O)n(C)c(=O)n(C)c2n1,inactive,inactive,inactive,inactive,–,–,–,–
CCOC(=O)CC1=NS(=O)(=O)c2ccccc2N1,inactive,inactive,inactive,inactive,–,–,–,–
O=c1c2ccc(Cl)cc2nc(-c2ccc([N+](=O)[O-])cc2)n1O,–,–,–,inactive,345% (active),90.5% (active),–,428% (active)
Cc1ccc(-c2c(C)n([O-])c3c([n+]2=O)CCCC3)o1,inactive,inactive,inactive,inactive,–,–,–,–
CC(Oc1ccc(Br)cc1)C(=O)Nc1ccc(S(=O)(=O)N(C)C2CCN(C)CC2)cc1 (stereo not given),–,–,–,inactive,626% (active),190% (active),–,570% (active)
Cc1ccccc1Cn1c(O)c(N=NC(=S)Nc2ccccc2F)c2ccccc21,inactive,–,inactive,inactive,–,36% (active),–,–
Cc1ccc(OCc2n[nH]c(=S)n2-c2ccc(Br)cc2)cc1,inactive,–,–,inactive,–,22.5% (active),–,146% (active)
CC(=O)c1c(N2CCOCC2)[nH]c(-c2ccccc2)nc1=S,–,–,–,inactive,202% (active),66.5% (active),–,204% (active)
N#C/C(=C\c1ccc(-c2ccccc2Cl)o1)C(=O)Nc1nc2ccccc2s1,inactive,inactive,inactive,inactive,–,–,–,–
CC(C)CN1C(=O)/C(=C/c2cccs2)NC1=S,–,–,–,inactive,392% (active),180% (active),–,450% (active)
CCn1c(=S)[nH]c2c(c1=O)C(C)(C)Cc1ccccc1-2,–,inactive,inactive,inactive,150% (active),–,–,–
CN(C(=O)c1ccco1)c1nnc(-c2ccc(F)cc2)s1,inactive,inactive,inactive,inactive,–,–,–,–
Cc1c(N=Cc2cc(Br)cc(Br)c2O)cccc1C(=O)O,inactive,–,inactive,inactive,–,42% (active),–,–
CCOC(=O)Cc1csc(NC(=S)NC(=O)c2ccccc2Br)n1,–,–,–,inactive,233% (active),51% (active),–,239% (active)
